From ChEMBL document CHEMBL5724801, “EUbOPEN Chemogenomics Library - Multiplex” (2024)
“And” between values parts separate entries of the source, which are not always exact repeats. Equal entries are not always repeated.

Tested on: HEK-293T
Assay: Multiplex assay against HEK293T
Format: toxicity, cell-based
Conditions: human
In short: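 On a CQ1 microscope at 37°C and 5% CO2, live cells were imaged after compound addition. They had been stained at seeding with Hoechst33342, BioTracker Green Microtubule Cytoskeleton Dye, MitoTracker Red and Annexin V Alexa Fluor 680. CellPathfinder machine-learning gating assigned cells to Hoechst high-intensity objects or normal cells, normal cells to healthy, pyknosed or fragmented nuclei, and pyknosed cells to mitotic or apoptotic. Tubulin, mitochondrial-mass and membrane-permeability phenotypes are per cents of healthy-nucleus cells.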

[1] = 12 h, 1 µM, compound concentration 1 uM
[2] = 12 h, 10 µM, compound concentration 10 uM
[3] = 24 h, 1 µM, compound concentration 1 uM
[4] = 24 h, 10 µM, compound concentration 10 uM
[5] = 48 h, 1 µM, compound concentration 1 uM
[6] = 48 h, 10 µM, compound concentration 10 uM

## CC(C)CC(=O)Nc1cncc(-c2ccc3[nH]nc(-c4nc5c(-c6cccc(F)c6)cncc5[nH]4)c3c2)c1 [LORECIVIVINT]
[1]
  Population Apoptotic (%): 14.17% and 27.84%
  Population Fragmented Nuclei (%): 5.95% and 3.7%
  Population Hoechst High Intensity Objects (%): 0%
  Population Membrane Permeable-Phenotype (%): 0% and 14.29%
  Population Mitochondria Different-Phenotype (%): 48.15% and 42.86%
  Population Mitotic Cells (%): 85.83% and 72.16%
  Population Normal (%): 100%
  Population Pyknosed Nuclei (%): 64.86% and 89.81%
  Population Tubulin-Different-Phenotype (%): 64.81% and 57.14%
  Total Cell Count: 185 and 108
[2]
  Population Apoptotic (%): 42.93% and 42.98%
  Population Fragmented Nuclei (%): 3.44% and 7.88%
  Population Healthy Nuclei (%): 23.66% and 18.79%
  Population Hoechst High Intensity Objects (%): 0%
  Population Membrane Permeable-Phenotype (%): 3.23%
  Population Mitochondria Different-Phenotype (%): 19.35% and 6.45%
  Population Mitotic Cells (%): 57.07% and 57.02%
  Population Normal (%): 100%
  Population Pyknosed Nuclei (%): 72.9% and 73.33%
  Total Cell Count: 262 and 165
[3]
  Population Apoptotic (%): 54.44% and 66.67%
  Population Fragmented Nuclei (%): 8.33% and 5.61%
  Population Hoechst High Intensity Objects (%): 0.64% and 0%
  Population Membrane Permeable-Phenotype (%): 0%
  Population Mitochondria Different-Phenotype (%): 83.02% and 75%
  Population Mitotic Cells (%): 45.56% and 33.33%
  Population Normal (%): 99.36% and 100%
  Population Pyknosed Nuclei (%): 57.69% and 86.92%
  Population Tubulin-Different-Phenotype (%): 94.34% and 50%
  Total Cell Count: 157 and 107
[4]
  Population Apoptotic (%): 59.46% and 44.57%
  Population Fragmented Nuclei (%): 4.4% and 5.7%
  Population Healthy Nuclei (%): 25.79% and 17.54%
  Population Hoechst High Intensity Objects (%): 0.93% and 0%
  Population Membrane Permeable-Phenotype (%): 3.66% and 10%
  Population Mitotic Cells (%): 40.54% and 55.43%
  Population Normal (%): 99.07% and 100%
  Population Pyknosed Nuclei (%): 69.81% and 76.75%
  Population Tubulin-Different-Phenotype (%): 34.15% and 12.5%
  Total Cell Count: 321 and 228
[5]
  Population Apoptotic (%): 79.78% and 84.11%
  Population Fragmented Nuclei (%): 10.98% and 4.07%
  Population Hoechst High Intensity Objects (%): 1.2% and 0%
  Population Mitochondria Different-Phenotype (%): 82.46% and 45.45%
  Population Mitotic Cells (%): 20.22% and 15.89%
  Population Normal (%): 98.8% and 100%
  Population Pyknosed Nuclei (%): 54.27% and 86.99%
  Population Tubulin-Different-Phenotype (%): 73.68% and 63.64%
  Total Cell Count: 166 and 123
[6]
  Population Apoptotic (%): 54.1% and 55.85%
  Population Fragmented Nuclei (%): 3.22% and 5.44%
  Population Healthy Nuclei (%): 24.93% and 15.9%
  Population Hoechst High Intensity Objects (%): 0.27% and 0.42%
  Population Membrane Permeable-Phenotype (%): 2.15% and 5.26%
  Population Mitochondria Different-Phenotype (%): 30.11% and 18.42%
  Population Mitotic Cells (%): 45.9% and 44.15%
  Population Normal (%): 99.73% and 99.58%
  Population Pyknosed Nuclei (%): 71.85% and 78.66%
  Population Tubulin-Different-Phenotype (%): 15.05% and 18.42%
  Total Cell Count: 374 and 240

## CCNC1(C(N)=O)CCN(c2ncnc3c2nc(-c2ccccc2Cl)n3-c2ccc(Cl)cc2)CC1 [OTENABANT]
[1]
  Population Apoptotic (%): 51% and 58%
  Population Fragmented Nuclei (%): 8%
  Population Healthy Nuclei (%): 80% and 76%
  Population Hoechst High Intensity Objects (%): 10% and 6%
  Population Membrane Permeable-Phenotype (%): 0%
  Population Mitochondria Different-Phenotype (%): 48% and 66%
  Population Mitotic Cells (%): 48% and 41%
  Population Normal (%): 89% and 93%
  Population Pyknosed Nuclei (%): 10% and 15%
  Population Tubulin-Different-Phenotype (%): 52% and 44%
  Total Cell Count: 401 and 333
[2]
  Population Apoptotic (%): 46% and 63%
  Population Fragmented Nuclei (%): 3% and 4%
  Population Healthy Nuclei (%): 74% and 67%
  Population Hoechst High Intensity Objects (%): 16% and 9%
  Population Membrane Permeable-Phenotype (%): 0%
  Population Mitochondria Different-Phenotype (%): 82% and 96%
  Population Mitotic Cells (%): 53% and 36%
  Population Normal (%): 83% and 90%
  Population Pyknosed Nuclei (%): 22% and 27%
  Population Tubulin-Different-Phenotype (%): 50% and 43%
  Total Cell Count: 381 and 251
[3]
  Population Apoptotic (%): 49% and 40%
  Population Fragmented Nuclei (%): 8% and 12%
  Population Healthy Nuclei (%): 80% and 75%
  Population Hoechst High Intensity Objects (%): 5%
  Population Membrane Permeable-Phenotype (%): 0%
  Population Mitochondria Different-Phenotype (%): 43% and 47%
  Population Mitotic Cells (%): 50% and 59%
  Population Normal (%): 94%
  Population Pyknosed Nuclei (%): 11%
  Population Tubulin-Different-Phenotype (%): 44% and 41%
  Total Cell Count: 474 and 442
[4]
  Population Apoptotic (%): 40% and 64%
  Population Fragmented Nuclei (%): 8% and 6%
  Population Healthy Nuclei (%): 71% and 77%
  Population Hoechst High Intensity Objects (%): 17% and 13%
  Population Membrane Permeable-Phenotype (%): 1% and 0%
  Population Mitochondria Different-Phenotype (%): 79% and 95%
  Population Mitotic Cells (%): 59% and 35%
  Population Normal (%): 82% and 86%
  Population Pyknosed Nuclei (%): 19% and 15%
  Population Tubulin-Different-Phenotype (%): 56% and 53%
  Total Cell Count: 452 and 283
[5]
  Population Apoptotic (%): 34% and 32%
  Population Fragmented Nuclei (%): 12% and 8%
  Population Healthy Nuclei (%): 78% and 82%
  Population Hoechst High Intensity Objects (%): 4%
  Population Membrane Permeable-Phenotype (%): 1% and 0%
  Population Mitochondria Different-Phenotype (%): 29% and 30%
  Population Mitotic Cells (%): 65% and 68%
  Population Normal (%): 95%
  Population Pyknosed Nuclei (%): 9% and 8%
  Population Tubulin-Different-Phenotype (%): 30%
  Total Cell Count: 766 and 604
[6]
  Population Apoptotic (%): 52% and 70%
  Population Fragmented Nuclei (%): 13% and 10%
  Population Healthy Nuclei (%): 71% and 77%
  Population Hoechst High Intensity Objects (%): 16% and 14%
  Population Membrane Permeable-Phenotype (%): 2% and 0%
  Population Mitochondria Different-Phenotype (%): 78% and 89%
  Population Mitotic Cells (%): 47% and 29%
  Population Normal (%): 83% and 85%
  Population Pyknosed Nuclei (%): 15% and 12%
  Population Tubulin-Different-Phenotype (%): 66% and 57%
  Total Cell Count: 560 and 325
